Measured values pooled from the literature.
Lines come from different studies, so protocols differ.
Medium: plasma

Compound	test system	setting	quantity	result
CCc1cc(OC)c2nccc(N3CCc4c(cc(Cn5ccnc5)cc4-c4cn(C)nc4C(F)(F)F)C3=O)c2c1	male CD-1 mouse	oral, 50 mg/kg	MRT(0-inf)	2.5 h
Cc1cc(NC(=O)c2cccc3cc(-c4cccc5[nH]nc(N)c45)ccc23)ccc1F	male CD-1 mouse	oral, 10 mg/kg	MRT(0-inf)	3.54 h
COc1ccc2cc(CCC[18F])ccc2c1	male BALB/c mouse	intravenous	MRT	0.698 h
CCc1cc(C(=O)NC)c2nccc(N3CCc4c(cc(Cn5ccnc5)cc4-c4cn(C)nc4C(F)(F)F)C3=O)c2c1	male CD-1 mouse	intravenous, 3 mg/kg	MRT(0-inf)	0.5 h
COc1nc(-c2cc(C)c(N[C@@H](C)c3cc(F)cc(F)c3)nn2)ccc1-n1cnc(C)c1	male CD-1 mouse	oral, 5 mg/kg, single dose	MRT(0-t)	5.4 h
Cc1ccc2cncc(N3CCc4c(cc(Cn5ccnc5)cc4-c4cn(C)nc4C(F)(F)F)C3=O)c2c1	male CD-1 mouse	oral, 50 mg/kg	MRT(0-inf)	3.5 h
c1ccc(-c2nc(N3CCC(c4ccccn4)C3)c3ccccc3n2)nc1 (stereo not shown)	female BALB/c mouse	oral, 50 mg/kg	MRT(0-inf)	5.7 h
COc1nc(-c2cc(C)c(N[C@@H](C)c3c(F)cc(F)cc3F)nn2)ccc1-n1cnc(C)c1	male CD-1 mouse	oral, 5 mg/kg, single dose	MRT(0-t)	5.24 h
CC(C)(Nc1nc(-c2ccccn2)nc2ccccc12)c1ccccn1	female BALB/c mouse	intravenous, 1 mg/kg	MRT(0-inf)	1.2 h
COc1nc(-c2cc(C)c(N[C@@H](C)c3ccc(F)cc3)nn2)ccc1-n1cnc(C)c1	male CD-1 mouse	intravenous, 1 mg/kg, single dose	MRT(0-t)	3.62 h
